Assay results as given in PubChem BioAssay AID488934 (Broad Institute, 2010).
Inconclusive results are not listed. The source made the active and inactive calls.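 How the source made its calls: active means compounds raising caspase signal whose fitted AC50 lies at or below the top valid dose tested; inconclusive means flat curve at 30 to 70 percent activity, or a poor fit; inactive means the rest.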

Tests used:
[1] = Caspase-Glo signal, Mel501 melanoma line – cell-based, human Mel501, dry powder, A1 (Bcl2A1) inhibitor project, dose response (AID 488934); settings: Mel501 melanoma cells, caspase-3/7 Glo luminescence, 6 h
In short: (§1)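 System: human Mel501 melanoma cell line / Input: 2500 cells per well / Times: 6 h compound at 37 °C, 1 h reagent at room temperature / Technique: Caspase-3/7 luminescence, DEVD-luciferin substrate / Buffer or medium: RPMI-1640, 10% FBS, plus TSA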

[2] = test system: Mel501 melanoma cells, caspase-3/7 Glo luminescence, 6 h; assay: as above
In short: as §1

| Compound | caspase activation ([1]; at 150 µM (top of the series)) | also measured |
| --- | --- | --- |
| COc1cccc(C(=O)C(C#N)=C(SC)SC)c1 | -0.394% (inactive) | – |
| COc1ccc(N(C(=O)CCl)C(C(=O)NCCc2ccccc2)c2cccs2)cc1Cl (stereo not drawn) | – | AC50 [2]: 30.1 µM |
| CCc1nnc(NC(=O)c2nc(S(=O)(=O)Cc3ccccc3)ncc2Cl)s1 | -0.521% (inactive) | – |
| CCc1cc2c(=O)c(-c3cnn(-c4ccccc4)c3)c(C)oc2cc1OCC(=O)Nc1cccc(C)c1 | 0.716% (inactive) | – |
| COc1cc(/C=C(/C#N)c2nc3ccccc3[nH]2)ccc1OCC(=O)Nc1ccccc1C(C)C | 1.07% (inactive) | – |
| Cc1c(C=O)c(C=O)c(C)n1Cc1ccccc1 | – | AC50 [2]: > 150 µM (inactive) |
| C=C1[C@@H](C)[C@H]2[C@H](Cc3ccccc3)NC(=O)[C@]23OC(=O)/C=C\[C@H](O)CCC[C@@H](C)C/C=C/[C@H]3[C@@H]1O | 0.77% (inactive) | – |
| CCOC(=O)CSC1=N/C(=C/c2ccc(-n3cncn3)cc2)C(=O)N1C(C)=O | 0.822% (inactive) | – |
| O=C(Oc1cccc(/C=N/Nc2nc(Nc3ccccc3)nc(N3CCOCC3)n2)c1)c1ccco1 | 0.28% (inactive) | – |
| CCSc1nnc(NC(=O)c2nc(S(=O)(=O)Cc3ccc(F)cc3)ncc2Cl)s1 | -2.12% (inactive) | – |
| Cc1cccc(NC(=O)/C(C#N)=C/c2cn(CC(=O)NCc3ccco3)c3ccccc23)c1 | – | AC50 [2]: > 150 µM (inactive) |
| C=C1[C@@H](C)[C@H]2[C@H](Cc3ccccc3)NC(=O)[C@]23[C@H](OC(C)=O)/C=C/[C@](C)(O)C(=O)[C@@H](C)C/C=C/[C@H]3[C@@H]1O | 0.757% (inactive) | – |
| Nc1nc(F)nc2c1ncn2[C@@H]1O[C@H](CO)[C@@H](O)[C@H]1O | 0.438% (inactive) | – |
| Cc1cccc(CS(=O)(=O)c2ncc(Cl)c(C(=O)Nc3nnc(C(C)C)s3)n2)c1 | -1.69% (inactive) | – |
| O=C(CCl)N=c1sccn1Cc1ccccc1Cl | 2.16% (inactive) | – |
| Cc1ccc(Sc2c([N+](=O)[O-])c(=O)n(C)c3ccccc23)cc1 | – | AC50 [2]: 69.7 µM |
| Cc1cc(C(=O)CCl)c(C)n1CCc1ccc(Cl)cc1 | – | AC50 [2]: 17.8 µM |
| CC(=O)N[C@H]1[C@H](O[C@H]2CC[C@@]3(C)C(CC[C@]4(C)C3CC=C3[C@@H]5CC(C)(C)CC[C@]5(C(=O)OC5OCC(O)C(O)C5O)C(O)C[C@]34C)C2(C)C)O[C@H](COC2OCC(O)C(OC3OCC(O)C(O)C3O)C2O)[C@@H](O[C@@H]2O[C@@H](C)[C@H](O)[C@@H](O)[C@H]2O[C@@H]2O[C@@H](C)[C@H](O)[C@@H](O)[C@H]2O)[C@@H]1O (stereo partly drawn) | – | caspase activation ([1]; at 135 µM (top of the series)): -0.618% (inactive) |
| CC(C)(C)n1nc(-c2ccc(Cl)cc2)c2c(N)ncnc21 | 2.25% (inactive) | – |
| Cc1c(CCOC(=O)c2ccc(N3CCOCC3)c([N+](=O)[O-])c2)sc[n+]1CC#N | – | AC50 [2]: 18.8 µM |
| Cc1ccc(CS(=O)(=O)c2ncc(Cl)c(C(=O)Nc3nnc(C(C)C)s3)n2)cc1 | -1.79% (inactive) | – |
| Cn1c(=NC(=O)CCl)sc2ccccc21 | 0.601% (inactive) | – |
| C/C1=C/C(=O)O[C@@H]2C[C@@H](CC[C@H](C)/C=C\CC1)O[C@@](O)(C1CSC(=O)N1)C2 (stereo partly drawn) | 0.0337% (inactive) | – |
